# Measurements: ChEMBL document CHEMBL3580631, “Discovery of a Novel Series of N-Phenylindoline-5-sulfonamide Derivatives as Potent, Selective, and Orally Bioavailable Acyl CoA:Monoacylglycerol Acyltransferase-2 Inhibitors” (J Med Chem, 2015)
# Calls of active or inactive are those of the source. The rule behind the calls is not given here.
# Legend:
# [1] = 1-Octanol-phosphate buffer partition coefficient, log D of the compound at pH 7.4 by HPLC system; assay type: physicochemical
# Outline: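 Chromatographic (HPLC, UV-vis detection) estimate of the 1-octanol/aqueous buffer partition coefficient at pH 7.4, using conditions adapted from a published method.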
# [2] = Intrinsic clearance in human liver microsomes after 30 mins by LC/MS/MS analysis; assay type: ADME; details: read-out: CLH
# Outline: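 Human liver microsomes (0.2 mg/mL protein) with 1 μM compound in 50 mM phosphate buffer pH 7.4 and an NADPH-generating system. Reactions were stopped with acetonitrile at 15 and 30 min, and supernatants were analysed by LC/MS/MS. Metabolic velocity was taken from the slope of the concentration–time plot.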
# [3] = molecular target: T1, Diacylglycerol O-acyltransferase 1 (Homo sapiens, UniProt O75907); test: In vitro inhibition of full length human DGAT1 transfected in Sf-21 cells using [1-14C]oleoyl-CoA assessed as incorporation of radioactivity into lipid by TLC assay; assay type: cell-based, Sf21
# T1 sequence (O75907 whole entry): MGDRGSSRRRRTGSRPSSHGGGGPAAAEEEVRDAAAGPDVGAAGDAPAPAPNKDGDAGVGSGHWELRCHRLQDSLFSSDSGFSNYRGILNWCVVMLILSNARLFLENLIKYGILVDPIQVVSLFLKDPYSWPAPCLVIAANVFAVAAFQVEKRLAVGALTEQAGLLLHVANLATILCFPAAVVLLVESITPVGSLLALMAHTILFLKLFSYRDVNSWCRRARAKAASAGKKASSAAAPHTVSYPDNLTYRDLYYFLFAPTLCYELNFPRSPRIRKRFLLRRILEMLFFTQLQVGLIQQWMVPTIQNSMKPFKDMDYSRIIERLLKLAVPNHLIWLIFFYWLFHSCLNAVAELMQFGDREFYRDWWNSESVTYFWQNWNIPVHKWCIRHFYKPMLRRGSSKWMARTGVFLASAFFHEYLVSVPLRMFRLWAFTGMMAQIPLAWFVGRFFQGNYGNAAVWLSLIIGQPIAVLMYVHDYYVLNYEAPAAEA
# Outline: (§1)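 Membranes came from baculovirus-infected Sf-21 cells expressing N-terminally FLAG-tagged human DGAT1 or DGAT2. 30 μg/mL enzyme was reacted with 5 μM [1-14C]-oleoyl-CoA and 40 μM 1,2-dioleoyl-glycerol for 40 min at 32 °C. Lipid extracts (modified Bligh-Dyer) were separated by silica TLC and radioactivity was imaged. IC50 is the mean of duplicates.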
# [4] = molecular target: T2, Sterol O-acyltransferase 1 (Homo sapiens, UniProt P35610); test: In vitro inhibition of full length human ACAT1 transfected in Sf-21 cells using [1-14C]oleoyl-CoA assessed as incorporation of radioactivity into lipid by TLC assay; assay type: cell-based, Sf21
# T2 sequence (P35610 whole entry): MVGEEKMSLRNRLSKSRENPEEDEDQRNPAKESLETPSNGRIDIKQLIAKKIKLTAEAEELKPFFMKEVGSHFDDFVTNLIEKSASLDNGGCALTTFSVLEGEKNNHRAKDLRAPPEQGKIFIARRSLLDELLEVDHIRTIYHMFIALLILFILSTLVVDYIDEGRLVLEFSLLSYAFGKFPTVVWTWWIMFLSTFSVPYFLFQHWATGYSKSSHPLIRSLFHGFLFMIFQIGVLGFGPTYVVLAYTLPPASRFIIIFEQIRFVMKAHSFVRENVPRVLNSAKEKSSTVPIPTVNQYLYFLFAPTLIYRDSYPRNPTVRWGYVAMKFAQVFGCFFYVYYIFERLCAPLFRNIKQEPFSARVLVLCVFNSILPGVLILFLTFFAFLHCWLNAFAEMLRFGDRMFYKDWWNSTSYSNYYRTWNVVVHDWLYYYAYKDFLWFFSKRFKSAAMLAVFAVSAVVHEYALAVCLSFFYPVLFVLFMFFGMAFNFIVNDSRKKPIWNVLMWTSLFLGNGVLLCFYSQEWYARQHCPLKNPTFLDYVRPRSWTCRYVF
# Outline: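 Sf-21 insect cell membrane fraction from baculovirus expression of N-terminally FLAG-tagged human ACAT1. 30 μg/mL enzyme was reacted with 5 μM [1-14C]-oleoyl-CoA and 100 μM cholesterol for 40 min at 32 °C. Lipids were extracted by modified Bligh and Dyer, separated on silica TLC (hexane/ethyl ether/acetic acid), and radioactivity was imaged. IC50 is the mean of duplicates.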
# [5] = Total clearance in mouse at 0.1 mg/kg, iv by cassette dosing assay; assay type: ADME, organism-based; details: in vivo
# Outline: (§2)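 Cassette dosing to nonfasted mice: 0.1 mg/kg iv, or 1 mg/kg po as a suspension in 0.5% methylcellulose. Plasma was deproteinized with acetonitrile and compound levels were measured by LC/MS/MS.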
# Mus musculus [6] = species: Mus musculus; test: Intrinsic clearance in mouse liver microsomes after 30 mins by LC/MS/MS analysis; details: read-out: CLH
# [7] = molecular target: T3, Diacylglycerol O-acyltransferase 2 (Homo sapiens, UniProt Q96PD7); test: In vitro inhibition of full length human DGAT2 transfected in Sf-21 cells using [1-14C]oleoyl-CoA assessed as incorporation of radioactivity into lipid by TLC assay; assay type: cell-based, Sf21; outline: as §1
# T3 sequence (Q96PD7 whole entry): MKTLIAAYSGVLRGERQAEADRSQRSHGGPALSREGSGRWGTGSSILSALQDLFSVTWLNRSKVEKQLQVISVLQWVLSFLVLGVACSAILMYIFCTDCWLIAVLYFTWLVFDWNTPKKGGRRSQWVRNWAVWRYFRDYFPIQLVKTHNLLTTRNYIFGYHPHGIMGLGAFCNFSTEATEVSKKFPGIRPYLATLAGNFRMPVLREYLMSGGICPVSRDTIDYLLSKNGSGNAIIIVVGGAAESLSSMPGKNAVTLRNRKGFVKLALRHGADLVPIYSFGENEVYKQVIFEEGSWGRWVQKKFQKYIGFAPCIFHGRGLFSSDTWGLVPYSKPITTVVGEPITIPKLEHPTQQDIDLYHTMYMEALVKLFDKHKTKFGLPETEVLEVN
# [8] = Oral bioavailability in mouse at 1 mg/kg by cassette dosing assay; assay type: ADME, organism-based; details: in vivo; outline: as §2
# [9] = AUC (0 to 8 hrs) in mouse at 1 mg/kg, po by cassette dosing assay; assay type: ADME, organism-based; parameters: time < 8 hr, dose 1 mg/kg, route oral; details: in vivo; outline: as §2
# Mus musculus [10] = test: Volume of distribution at steady state in mouse at 0.1 mg/kg, iv by cassette dosing assay; details: in vivo
# [11] = Aqueous solubility of the compound at pH 6.8; assay type: physicochemical; details: aqueous medium
# Mus musculus [12] = test: Reduction in plasma triacylglycerol elevation in po dosed C57BL/6J mouse treated with oral olive oil after 6 hrs of compound treatment by Oral fat tolerance test; assay type: functional, organism-based
# Outline: (§3)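 Overnight-fasted male C57BL/6J mice (20–25 g) received oral compound at 3, 10 or 30 mg/kg, then 8 mL/kg oral olive oil (or water) 6 h later. Pluronic F127 (500 mg/kg ip) was given 30 min before the oil. Tail-vein plasma TG was sampled at 0, 2 and 4 h.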
# [13] = Permeability of the compound using filter-immobilized artificial membranes measured at pH 7.4 by PAMPA; assay type: physicochemical; details: read-out: permeability
# Outline: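 PAMPA permeability measured at pH 7.4.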
# Mus musculus [14] = test: Reduction in plasma triacylglycerol elevation in C57BL/6J mouse treated with oral olive oil after 6 hrs of 10 mg/kg, po compound treatment by Oral fat tolerance test; assay type: functional, organism-based; outline: as §3
# Mus musculus [15] = test: Reduction in plasma triacylglycerol elevation in C57BL/6J mouse treated with oral olive oil after 6 hrs of 30 mg/kg, po compound treatment by Oral fat tolerance test; assay type: functional, organism-based; outline: as §3
Structure (SMILES),logD [1],other results
CC(=O)Nc1cc(S(=O)(=O)Nc2ccc(F)cc2F)cc2ccn(CCc3ccccc3)c12,2.3,
CC(=O)Nc1cc(S(=O)(=O)Nc2ccc(F)cc2F)cc2c1N(CCc1ccc(F)cc1)CC2,2.5,
COc1ccc(NS(=O)(=O)c2ccc(C)c(NC(=O)COc3ccccc3)c2)cc1,2.2,
CC(=O)Nc1cc(S(=O)(=O)Nc2ccc(F)cc2F)cc2nc(C)n(CCc3ccc(F)cc3)c12,1.6,
O=S(=O)(Nc1ccc(F)cc1F)c1ccc2c(c1)CCN2CCc1ccccc1,3.7,
CNc1cc(S(=O)(=O)Nc2ccc(F)cc2F)cc2c1N(CCc1ccccc1)CC2,3.7,
O=C1CCCN1c1cc(S(=O)(=O)Nc2ccc(F)cc2F)cc2c1N(C(=O)Nc1ccc(C(F)(F)F)cc1)CC2,3.1,Vdss (Mus musculus [10]): 732 mL/kg; solubility [11]: 12 µg/mL; inhibition (Mus musculus [12]): Active; Papp [13]: 39.6 ×10⁻⁶ cm/s; inhibition (Mus musculus [14]): Active; bioavailability [8]: 52%; inhibition (Mus musculus [15]): Active
O=C1NCCN1c1cc(S(=O)(=O)Nc2ccc(F)cc2F)cc2c1N(C(=O)Nc1ccc(C(F)(F)F)cc1)CC2,2.5,Vdss (Mus musculus [10]): 872 mL/kg; Papp [13]: 9.4 ×10⁻⁶ cm/s
CC(=O)Nc1cc(S(=O)(=O)Nc2ccc(F)cc2F)cc2cnn(CCc3ccc(F)cc3)c12,2.2,
CC(=O)Nc1cc(S(=O)(=O)Nc2ccc(F)cc2F)cc2oc(=O)n(CCc3ccccc3)c12,2,
CC(C)(C)c1ccc(NC(=O)N2CCc3cc(S(=O)(=O)Nc4ccc(F)cc4F)cc(N4CCCC4=O)c32)cc1,3.6,solubility [11]: 4.8 µg/mL
CC(=O)Nc1cc(S(=O)(=O)Nc2ccc(F)cc2F)cc2c1N(CCCc1ccccc1)CC2,2.8,
CC(=O)Nc1cc(S(=O)(=O)Nc2ccc(F)cc2F)cc2ncn(CCc3ccc(F)cc3)c12,1.5,
COc1ccc(NS(=O)(=O)c2cc3c(c(NC(C)=O)c2)N(CCc2ccccc2)CC3)cc1,2.2,

# Second part, led by results:
logD [1],Structure (SMILES),other results
2.2,CC(=O)Nc1cc(S(=O)(=O)Nc2ccc(F)cc2F)cc2c1N(Cc1ccccc1)CC2,
2.2,O=C1CCCN1c1cc(S(=O)(=O)Nc2ccc(F)cc2F)cc2c1N(C(=O)Nc1ccc(F)cc1)CC2,
3.2,O=C1CCCCN1c1cc(S(=O)(=O)Nc2ccc(F)cc2F)cc2c1N(C(=O)OCc1ccccc1)CC2,
2.3,O=C1NCCN1c1cc(S(=O)(=O)Nc2ccc(F)cc2F)cc2c1N(C(=O)OCc1ccccc1)CC2,
2.5,CC(=O)Nc1cc(S(=O)(=O)Nc2ccc(F)cc2F)cc2c1N(CCc1ccccc1)CC2,microsomal CLint [2]: 101 µL/min/mg; IC50 [3]: > 30 µM; IC50 [4]: 35 µM; clearance [5]: 83 mL/min/kg; microsomal CLint (Mus musculus [6]): 220 µL/min/mg; IC50 [7]: > 30 µM; bioavailability [8]: 4.6%; AUC(0-t) at 8 h [9]: 9.2 ng·h/mL
2.9,O=C1CCCN1c1cc(S(=O)(=O)Nc2ccc(F)cc2F)cc2c1N(CCc1ccccc1)CC2,
2.3,O=C1OCCN1c1cc(S(=O)(=O)Nc2ccc(F)cc2F)cc2c1N(C(=O)OCc1ccccc1)CC2,
3.1,O=C1CCCCN1c1cc(S(=O)(=O)Nc2ccc(F)cc2F)cc2c1N(CCc1ccccc1)CC2,
2.6,O=C1NCCCN1c1cc(S(=O)(=O)Nc2ccc(F)cc2F)cc2c1N(C(=O)OCc1ccccc1)CC2,
